# How the values were obtained:
# [1] = molecular target: Serine/threonine-protein kinase Chk2 (Homo sapiens) (UniProt O96017); experiment: Inhibition of CHK2 at 1 uM
# [2] = molecular target: Calcium/calmodulin-dependent protein kinase type II subunit alpha (Homo sapiens) (UniProt Q9UQM7); experiment: Inhibition of CaMK2alpha at 1 uM
# Aurora kinase B [3] = molecular target: Aurora kinase B (Homo sapiens, UniProt Q96GD4, E161T); experiment: Inhibition of N-terminal flag-tagged Aurora B E161T mutant expressed in Escherichia coli BL21-DE3
# Sequence of Aurora kinase B (Homo sapiens, UniProt Q96GD4, E161T) (Q96GD4 whole entry E161T): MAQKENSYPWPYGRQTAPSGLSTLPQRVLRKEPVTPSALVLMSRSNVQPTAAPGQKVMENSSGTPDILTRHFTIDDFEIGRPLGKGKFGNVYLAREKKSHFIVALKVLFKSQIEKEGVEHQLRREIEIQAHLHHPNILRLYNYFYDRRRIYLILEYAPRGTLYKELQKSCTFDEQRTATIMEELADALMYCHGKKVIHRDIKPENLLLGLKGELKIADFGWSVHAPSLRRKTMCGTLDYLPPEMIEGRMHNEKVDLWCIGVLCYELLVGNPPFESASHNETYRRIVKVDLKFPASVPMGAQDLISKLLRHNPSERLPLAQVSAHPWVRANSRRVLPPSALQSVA
# [4] = molecular target: Serine/threonine-protein kinase PLK1 (Homo sapiens) (UniProt P53350); experiment: Inhibition of PLK1 at 1 uM
# [5] = molecular target: Protein kinase C alpha type (Homo sapiens) (UniProt P17252); experiment: Inhibition of PKCalpha at 1 uM
# [6] = molecular target: Mitogen-activated protein kinase 1 (Homo sapiens) (UniProt P28482); experiment: Inhibition of ERK2 at 1 uM
# [7] = molecular target: Vascular endothelial growth factor receptor 2 (Homo sapiens) (UniProt P35968); experiment: Inhibition of VEGFR2 at 1 uM
# Sequence of Vascular endothelial growth factor receptor 2 (Homo sapiens) (P35968 whole entry): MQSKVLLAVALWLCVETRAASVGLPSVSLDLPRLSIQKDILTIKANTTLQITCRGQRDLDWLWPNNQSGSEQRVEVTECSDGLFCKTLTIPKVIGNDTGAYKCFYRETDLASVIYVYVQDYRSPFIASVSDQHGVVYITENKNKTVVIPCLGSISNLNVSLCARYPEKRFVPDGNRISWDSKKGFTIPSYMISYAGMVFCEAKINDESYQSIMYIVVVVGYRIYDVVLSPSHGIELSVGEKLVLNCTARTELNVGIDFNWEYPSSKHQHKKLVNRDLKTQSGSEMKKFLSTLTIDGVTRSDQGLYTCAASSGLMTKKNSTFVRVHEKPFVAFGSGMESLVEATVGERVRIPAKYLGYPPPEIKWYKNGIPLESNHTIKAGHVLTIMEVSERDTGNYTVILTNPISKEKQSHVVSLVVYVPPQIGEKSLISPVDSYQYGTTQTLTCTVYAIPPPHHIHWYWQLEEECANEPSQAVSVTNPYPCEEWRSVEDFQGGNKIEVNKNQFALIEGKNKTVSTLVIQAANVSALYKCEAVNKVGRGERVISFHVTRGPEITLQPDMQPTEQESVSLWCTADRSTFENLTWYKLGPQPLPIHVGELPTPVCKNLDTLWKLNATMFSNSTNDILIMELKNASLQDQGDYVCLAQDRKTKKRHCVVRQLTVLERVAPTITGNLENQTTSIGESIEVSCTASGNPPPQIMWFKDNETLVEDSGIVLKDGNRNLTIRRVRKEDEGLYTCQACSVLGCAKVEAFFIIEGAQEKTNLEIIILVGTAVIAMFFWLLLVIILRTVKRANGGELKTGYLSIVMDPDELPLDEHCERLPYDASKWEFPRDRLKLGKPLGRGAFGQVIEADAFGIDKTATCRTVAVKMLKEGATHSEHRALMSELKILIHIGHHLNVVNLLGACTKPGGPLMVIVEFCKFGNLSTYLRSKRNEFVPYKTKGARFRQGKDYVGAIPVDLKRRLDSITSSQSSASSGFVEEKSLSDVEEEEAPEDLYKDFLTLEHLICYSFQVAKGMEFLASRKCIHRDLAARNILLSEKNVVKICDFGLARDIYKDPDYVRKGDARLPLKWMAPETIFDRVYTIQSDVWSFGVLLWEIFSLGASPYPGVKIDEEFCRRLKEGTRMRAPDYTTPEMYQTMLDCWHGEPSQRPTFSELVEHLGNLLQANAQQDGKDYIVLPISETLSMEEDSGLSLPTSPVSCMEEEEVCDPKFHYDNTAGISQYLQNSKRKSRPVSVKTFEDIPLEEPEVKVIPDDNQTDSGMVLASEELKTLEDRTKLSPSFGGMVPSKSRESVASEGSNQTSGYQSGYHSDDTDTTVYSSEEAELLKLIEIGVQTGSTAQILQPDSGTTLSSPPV
# [8] = molecular target: Serine/threonine-protein kinase B-raf (Homo sapiens) (UniProt P15056); experiment: Inhibition of BRAF at 1 uM
# [9] = molecular target: Platelet-derived growth factor receptor alpha (Homo sapiens) (UniProt P16234); experiment: Inhibition of PDGFRA at 1 uM
# [10] = molecular target: Serine/threonine-protein kinase PAK 3 (Homo sapiens) (UniProt O75914); experiment: Inhibition of PAK3 at 1 uM
# [11] = molecular target: Rho-associated protein kinase 1 (Homo sapiens) (UniProt Q13464); experiment: Inhibition of ROCK1 at 1 uM
# [12] = molecular target: Proto-oncogene tyrosine-protein kinase Src (Homo sapiens) (UniProt P12931); experiment: Inhibition of SRC at 1 uM
# Sequence of Proto-oncogene tyrosine-protein kinase Src (Homo sapiens) (P12931 2-536 limits assumed): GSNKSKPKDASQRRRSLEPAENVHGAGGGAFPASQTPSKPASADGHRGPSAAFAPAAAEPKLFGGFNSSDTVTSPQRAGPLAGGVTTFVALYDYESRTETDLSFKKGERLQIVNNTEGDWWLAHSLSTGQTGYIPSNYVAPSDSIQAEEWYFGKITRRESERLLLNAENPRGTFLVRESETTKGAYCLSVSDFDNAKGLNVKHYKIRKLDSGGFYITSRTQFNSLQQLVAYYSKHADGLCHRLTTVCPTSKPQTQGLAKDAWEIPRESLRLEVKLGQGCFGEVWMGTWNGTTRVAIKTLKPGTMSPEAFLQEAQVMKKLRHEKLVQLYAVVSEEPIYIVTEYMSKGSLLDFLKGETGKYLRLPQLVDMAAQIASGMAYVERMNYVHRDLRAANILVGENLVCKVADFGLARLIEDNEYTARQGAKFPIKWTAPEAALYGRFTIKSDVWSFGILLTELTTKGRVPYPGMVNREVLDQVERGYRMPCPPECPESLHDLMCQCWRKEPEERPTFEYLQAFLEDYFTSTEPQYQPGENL
# [13] = molecular target: G protein-coupled receptor kinase 4 (Homo sapiens) (UniProt P32298); experiment: Inhibition of GRK4 at 1 uM
# [14] = molecular target: Fibroblast growth factor receptor 1 (Homo sapiens) (UniProt P11362); experiment: Inhibition of FGFR1 at 1 uM
# Sequence of Fibroblast growth factor receptor 1 (Homo sapiens) (P11362 22-822 limits assumed): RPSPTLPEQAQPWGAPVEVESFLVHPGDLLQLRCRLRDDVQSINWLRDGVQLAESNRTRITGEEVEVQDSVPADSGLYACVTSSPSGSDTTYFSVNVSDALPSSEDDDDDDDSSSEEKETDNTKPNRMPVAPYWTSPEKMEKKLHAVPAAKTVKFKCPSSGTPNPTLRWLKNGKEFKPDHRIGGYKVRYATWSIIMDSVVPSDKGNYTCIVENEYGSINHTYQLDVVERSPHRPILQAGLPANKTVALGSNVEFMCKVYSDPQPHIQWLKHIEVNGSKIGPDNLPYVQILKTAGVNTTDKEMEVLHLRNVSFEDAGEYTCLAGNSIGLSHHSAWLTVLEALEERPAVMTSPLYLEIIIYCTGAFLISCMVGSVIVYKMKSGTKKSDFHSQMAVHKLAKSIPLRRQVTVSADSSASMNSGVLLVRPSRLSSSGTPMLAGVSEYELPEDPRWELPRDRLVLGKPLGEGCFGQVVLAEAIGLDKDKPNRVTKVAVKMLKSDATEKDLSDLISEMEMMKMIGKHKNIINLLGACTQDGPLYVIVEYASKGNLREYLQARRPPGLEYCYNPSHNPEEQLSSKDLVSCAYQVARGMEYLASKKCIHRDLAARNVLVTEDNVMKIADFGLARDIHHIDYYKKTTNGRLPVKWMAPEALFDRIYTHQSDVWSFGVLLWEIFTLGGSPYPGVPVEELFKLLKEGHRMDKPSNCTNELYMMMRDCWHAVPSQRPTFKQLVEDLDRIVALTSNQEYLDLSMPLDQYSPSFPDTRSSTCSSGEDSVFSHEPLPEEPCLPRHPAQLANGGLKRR
# [15] = molecular target: Serine/threonine-protein kinase Nek9 (Homo sapiens) (UniProt Q8TD19); experiment: Inhibition of NEK9 at 1 uM
# [16] = molecular target: Receptor tyrosine-protein kinase erbB-2 (Homo sapiens) (UniProt P04626); experiment: Inhibition of HER2 at 1 uM
# [17] = molecular target: Serine/threonine-protein kinase Sgk1 (Homo sapiens) (UniProt O00141); experiment: Inhibition of SGK1 at 1 uM
# [18] = molecular target: Serine/threonine-protein kinase Nek4 (Homo sapiens) (UniProt P51957); experiment: Inhibition of NEK4 at 1 uM
# [19] = molecular target: ALK tyrosine kinase receptor (Homo sapiens) (UniProt Q9UM73); experiment: Inhibition of ALK at 1 uM
# [20] = molecular target: Macrophage colony-stimulating factor 1 receptor (Homo sapiens) (UniProt P07333); experiment: Inhibition of FMS at 1 uM
# [21] = molecular target: Phosphorylase b kinase gamma catalytic chain, skeletal muscle/heart isoform (Homo sapiens) (UniProt Q16816); experiment: Inhibition of PHKG1 at 1 uM
# [22] = molecular target: Serine/threonine-protein kinase Nek1 (Homo sapiens) (UniProt Q96PY6); experiment: Inhibition of NEK1 at 1 uM
# [23] = molecular target: RAC-alpha serine/threonine-protein kinase (Homo sapiens) (UniProt P31749); experiment: Inhibition of PKBalpha at 1 uM
# [24] = molecular target: Tyrosine-protein kinase BTK (Homo sapiens) (UniProt Q06187); experiment: Inhibition of BTK at 1 uM
# Sequence of Tyrosine-protein kinase BTK (Homo sapiens) (Q06187 whole entry): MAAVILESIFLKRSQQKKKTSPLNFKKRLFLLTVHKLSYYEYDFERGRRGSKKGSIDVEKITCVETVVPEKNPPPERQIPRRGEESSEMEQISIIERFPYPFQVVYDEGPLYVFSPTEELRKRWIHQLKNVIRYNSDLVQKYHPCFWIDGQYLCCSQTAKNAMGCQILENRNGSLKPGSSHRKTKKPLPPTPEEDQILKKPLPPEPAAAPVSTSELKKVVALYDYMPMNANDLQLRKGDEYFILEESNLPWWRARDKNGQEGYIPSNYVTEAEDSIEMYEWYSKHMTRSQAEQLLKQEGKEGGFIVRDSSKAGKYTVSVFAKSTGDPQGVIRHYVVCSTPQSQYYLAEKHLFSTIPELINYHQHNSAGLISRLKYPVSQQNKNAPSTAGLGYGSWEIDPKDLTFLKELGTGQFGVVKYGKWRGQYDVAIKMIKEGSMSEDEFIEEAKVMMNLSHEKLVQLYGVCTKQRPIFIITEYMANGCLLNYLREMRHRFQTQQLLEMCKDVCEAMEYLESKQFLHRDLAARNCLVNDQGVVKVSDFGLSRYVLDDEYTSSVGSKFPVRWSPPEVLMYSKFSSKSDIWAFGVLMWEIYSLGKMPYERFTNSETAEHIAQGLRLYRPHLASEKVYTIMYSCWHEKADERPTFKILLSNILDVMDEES
# [25] = molecular target: Mitogen-activated protein kinase 8 (Homo sapiens) (UniProt P45983); experiment: Inhibition of JNK1 at 1 uM
# [26] = molecular target: Cytoplasmic tyrosine-protein kinase BMX (Homo sapiens) (UniProt P51813); experiment: Inhibition of BMX at 1 uM
# [27] = molecular target: High affinity nerve growth factor receptor (Homo sapiens) (UniProt P04629); experiment: Inhibition of TRKA at 1 uM
# Aurora kinase B [28] = molecular target: Aurora kinase B (Homo sapiens, UniProt Q96GD4); experiment: Inhibition of Aurora B in human HT29 cells assessed as complete loss of phospho-histone H3 staining by immunofluorescence assay; type: cell-based, HT-29
# Sequence of Aurora kinase B (Homo sapiens, UniProt Q96GD4) (Q96GD4 whole entry): as the sequence (Q96GD4 whole entry E161T) above, with T161E counted along it
# In short: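 Immunofluorescence for phospho-S10 histone H3 in HCT116 or HT29 cells, scored visually. Value taken as the lowest inhibitor concentration giving complete loss of staining, so it lies above the IC50. Units µM.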
# [29] = molecular target: 5'-AMP-activated protein kinase catalytic subunit alpha-1 (Homo sapiens) (UniProt Q13131); experiment: Inhibition of AMPK A1/B1/G1 at 1 uM
# [30] = molecular target: Ribosomal protein S6 kinase beta-1 (Homo sapiens) (UniProt P23443); experiment: Inhibition of p70S6K at 1 uM
# Sequence of Ribosomal protein S6 kinase beta-1 (Homo sapiens) (P23443 whole entry, looked up): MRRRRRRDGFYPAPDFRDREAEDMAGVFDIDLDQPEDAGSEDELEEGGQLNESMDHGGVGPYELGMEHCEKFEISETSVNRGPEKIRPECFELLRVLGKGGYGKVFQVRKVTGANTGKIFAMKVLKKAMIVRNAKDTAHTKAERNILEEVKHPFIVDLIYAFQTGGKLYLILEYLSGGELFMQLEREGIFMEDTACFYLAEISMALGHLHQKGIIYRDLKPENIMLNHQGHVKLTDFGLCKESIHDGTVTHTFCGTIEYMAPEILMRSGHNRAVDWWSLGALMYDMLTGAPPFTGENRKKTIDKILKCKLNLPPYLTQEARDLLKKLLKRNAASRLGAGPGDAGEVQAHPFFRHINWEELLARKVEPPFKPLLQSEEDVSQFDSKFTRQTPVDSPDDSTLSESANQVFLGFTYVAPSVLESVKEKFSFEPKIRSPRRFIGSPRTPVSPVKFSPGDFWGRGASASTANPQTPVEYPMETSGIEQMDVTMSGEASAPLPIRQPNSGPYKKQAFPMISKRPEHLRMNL
# Sequence of Calcium/calmodulin-dependent protein kinase type II subunit alpha (Homo sapiens) (Q9UQM7 whole entry): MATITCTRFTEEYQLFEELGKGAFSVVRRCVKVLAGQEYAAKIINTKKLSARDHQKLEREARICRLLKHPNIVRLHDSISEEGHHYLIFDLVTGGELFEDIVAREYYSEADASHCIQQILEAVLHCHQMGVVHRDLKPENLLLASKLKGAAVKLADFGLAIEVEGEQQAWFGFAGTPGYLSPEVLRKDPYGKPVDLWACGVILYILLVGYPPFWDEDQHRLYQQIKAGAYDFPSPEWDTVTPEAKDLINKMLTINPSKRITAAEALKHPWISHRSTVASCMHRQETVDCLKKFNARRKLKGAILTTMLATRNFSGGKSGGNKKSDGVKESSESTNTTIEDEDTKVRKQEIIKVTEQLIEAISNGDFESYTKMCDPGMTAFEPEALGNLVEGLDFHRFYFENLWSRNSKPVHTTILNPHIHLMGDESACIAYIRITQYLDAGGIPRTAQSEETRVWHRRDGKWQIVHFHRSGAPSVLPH
smiles,measurement,setting,value
CC(=O)N1CCN(C(=O)Cc2ccc(Nc3ncc(F)c(Nc4ccc(C(=O)Nc5ccccc5Cl)cc4)n3)cc2)CC1,inhibition,[1],12%
same,inhibition,[2],9%
same,IC50,Aurora kinase B [3],57 nM
same,inhibition,[4],3%
same,inhibition,[5],15%
same,inhibition,[6],11%
same,inhibition,[7],76%
same,inhibition,[8],7%
same,inhibition,[9],23%
same,inhibition,[10],4%
same,inhibition,[11],-8%
same,inhibition,[12],30%
same,inhibition,[13],-1%
same,inhibition,[14],16%
same,inhibition,[15],17%
same,inhibition,[16],4%
same,inhibition,[17],7%
same,inhibition,[18],11%
same,inhibition,[19],21%
same,inhibition,[20],79%
same,inhibition,[21],18%
same,inhibition,[22],29%
same,inhibition,[23],11%
same,inhibition,[24],46%
same,inhibition,[25],21%
same,inhibition,[26],43%
same,inhibition,[27],67%
same,IC50,Aurora kinase B [28],> 27000 nM
same,inhibition,[29],20%
same,inhibition,[30],17%
